High-throughput results as filed in PubChem.
M1 antagonist: M1 muscarinic receptor (rat) antagonism | B-score at 10 µM | hit rate 3.4% among 64,000 | CHO-M1 cells, Fluo-4 calcium, ACh EC80 antagonist mode; stronger effect = lower value;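 active means calcium fluorescence response, raw or row-and-column corrected B-score, differing from the plate sample mean either way at a set confidence level, mostly lower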
Target sequence (P08482 whole entry, looked up): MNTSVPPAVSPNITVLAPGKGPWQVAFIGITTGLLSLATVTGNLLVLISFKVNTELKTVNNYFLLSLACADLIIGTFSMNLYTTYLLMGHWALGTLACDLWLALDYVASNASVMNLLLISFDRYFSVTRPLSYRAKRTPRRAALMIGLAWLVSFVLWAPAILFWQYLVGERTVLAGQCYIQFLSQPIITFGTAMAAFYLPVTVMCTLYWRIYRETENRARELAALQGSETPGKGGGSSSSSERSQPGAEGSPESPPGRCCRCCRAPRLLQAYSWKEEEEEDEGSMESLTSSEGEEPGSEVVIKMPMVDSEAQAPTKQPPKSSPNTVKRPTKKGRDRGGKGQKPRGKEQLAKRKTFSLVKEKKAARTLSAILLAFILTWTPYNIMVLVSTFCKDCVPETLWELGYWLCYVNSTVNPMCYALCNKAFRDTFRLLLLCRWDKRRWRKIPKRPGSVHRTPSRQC
HEK293 NFkB inh: inhibitors of the PMA/ionomycin-induced NF-kB reporter in HEK293 cells | HEK-293 NF-kB luciferase reporter, luminescence | inhibition, % at 3 µM | hit rate 0.21% among 62,000 | AID 465;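 active means inhibition above the mean of all tested compounds plus 3 SD, cut at about 40% in these data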;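 further: 0% = stimulated DMSO wells and 100% = 10 µM reference inhibitor 5653914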
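System – HEK-293 cells with stable firefly luciferase reporter driven by four HIV NF-kB elements · Doses – one dose, 3 µM · Schedule – 1 h compound pre-incubation, 16 h PMA/ionomycin at 37 °C · Technique – luminescence from luciferase substrate reagent · Measure – percent inhibition normalized per plate to DMSO and reference-inhibitor controls · Replicates – tested once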
DAT uptake mod: modulates human dopamine transporter uptake under cocaine | LLC-PK1 hDAT cells, [14C]-dopamine uptake with cocaine IC80; actives deviate in either direction | hit rate 1.3% among 110,000 | B-score at 10 µM | Q01959;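 active means Z score or B-score, a plate-position-corrected score, falls beyond the plate's 99.7% confidence bounds, in either direction; inactive means both scores lie inside the 99.7% bounds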;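 further: scored against the spread of the other compound wells on the same plate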
M1 agonist: M1 muscarinic receptor agonism; CHO-M1 cells, Fluo-4 calcium fluorescence, agonist mode; stronger effect = higher value; B-score at 10 µM; hit rate 3% among 64,000;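 active means fluorescence rise, raw or as B-score row- and column-corrected plate score, outside the 99.7% band of its plate's samples, either direction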
D1 mod: allosterically modulates the human D1 dopamine receptor | P21728 | HEK293 D1, CRE-luciferase, dopamine EC30 potentiation; actives deviate in either direction | B-score at 10 µM | hit rate 5.9% among 58,000 | AID 641;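 active means luminescence count or its row- and column-corrected plate score outside the 99.7% band of the plate's sample wells, on either side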
BAP1 block: blocks human BAP1 ubiquitin-AMC hydrolysis. recombinant BAP1, Ub-AMC hydrolysis fluorescence kinetic; stronger effect = lower value. calls only at 20 µM. hit rate 0.48% among 72,000. AID 436;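 active means activity remaining at or below 50% of control, provided the compound also passes the data quality filters; inactive means the rest, including low values that fail the filters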;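 further: 100% = DMSO wells rate and 0% = substrate alone blank rate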
M1 agonist conf: confirmation of rat M1 muscarinic receptor agonists; CHO-M1 cells, Fluo-4 calcium fluorescence, agonist mode; actives lie on both sides; fluorescence change (max-min) at 10 µM; shares compounds with M1 agonist; hit rate 19% among 1,700;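 active means fluorescence change differs from the solvent-only DMSO control mean at a set confidence level in both duplicate runs; inconclusive means differs from solvent-only control mean in just one of two runs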;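 further: an EC20 dose of acetylcholine follows compound addition during the same imaging run; raw fluorescence intensity difference in instrument units with no normalization to controls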
M4 ag counter: activates rat M4 receptor in counter-screen for M1 agonists; shares compounds with M1 agonist; hit rate 9% among 1,700; CHO M4/Gqi5 cells, Fluo-4 calcium fluorescence, agonist mode; actives lie on both sides; fluorescence change (max-min) at 10 µM;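 active means fluorescence change differing from the plate's solvent-only control wells at 99.7% confidence in both duplicates, whether higher or lower; inconclusive means differs from solvent controls in only one of two duplicates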
The depositor's hits bear a star; i = inactive; u = inconclusive; x = no result shown; + = active, no number; ! = not active in a repeat. This is a sample that favours compounds with a hit; in the whole collection about 7.2% have one here.

SMILES	M1 antagonist	HEK293 NFkB inh	DAT uptake mod	M1 agonist	D1 mod	BAP1 block	M1 agonist conf	M4 ag counter
CCCCCn1nc(-c2ccccc2)c2nc3ccccc3nc21	x	x	0.224	x	x	x	x	x
N=c1c(C(=O)NCc2ccc(F)cc2)cc2c(=O)n3ccccc3nc2n1CC1CCCO1 (stereo not given)	-0.973	9.0	3.16	3.71*	-1.71	x	90.2*	u
Cc1cccc(-c2cc3nc4c(c(N5CCC6(CC5)OCCO6)n3n2)CCCC4)c1	0.0347	5.2	x	0.167	0.884	x	x	x
CCCC(=O)Nc1nc(-c2ccc3c(c2)OCCO3)cs1	-0.14	-39.4	0.623	3.21*	x	i	10	-13.6
C=CCn1c(NC(=O)c2ccco2)nc2ccccc21	x	x	x	x	x	i	x	x
Cc1cccc(NC(=O)Nc2cccc(F)c2)n1	0.00624	11.4	1.99	0.292	2.47	i	x	x
Cc1ccccc1CNCc1cccnc1	x	x	-0.0645	x	x	x	x	x
N#CC(C(=O)NC1CCCCC1)c1nc2ccccc2nc1N1CCN(c2ccc(F)cc2)CC1 (stereo not given)	-0.911	17.1	-1.08	13.7*	-0.223	i	241*	u
CCOc1ccc2nc(NC(=O)Nc3ccccc3)sc2c1	x	x	0.429	x	x	x	x	x
CCOC(=O)N1CCN(C(=O)Cc2ccc(Cl)cc2)CC1	-0.511	0.7	0.146	0.262	-0.192	i	x	x
Cc1cccc(NC2=NC3(CCCCC3)N=C(N)N2)c1C	-0.33	11.6	-0.571	6.61e-05	-3.2	i	x	x
COc1ccc(OC)c(N(CC(=O)Nc2cccnc2)S(=O)(=O)c2ccc(OC)c(OC)c2)c1	-0.946	13.4	-2.7*!	2.16*	x	i	-11.6	u
CCn1c(SCC(=O)N2CCCc3ccccc32)nc2ccccc2c1=O	0.438	8.7	3.14*	3.11*	1.55	i	-6.22	-47.1
COc1ccc(OC)c(N(CC(=O)Nc2ccc3c(c2)OCO3)S(=O)(=O)c2ccccc2)c1	0.498	20.5	-0.105	2.84*	-2.02	x	u	u
c1ccc2c(c1)CCCN2Cc1nnc2n1CCCCC2	0.125	11.4	-0.767	+	x	x	u	-33.2
Cc1ccc(C(=O)CC2(O)C(=O)N(Cc3ccc4c(c3)OCO4)c3ccccc32)cc1 (stereo not given)	-0.235	17.9	0.0327	58.8*	-0.0738	i	-9.69	-25.4
N=c1c(C(=O)NCc2ccco2)cc2c(=O)n3ccccc3nc2n1CCc1ccccc1	0.498	8.3	4.05*	9.59*	-2.97	x	38.7	3.59
COc1cccc(C2=NO[C@@H]3C(=O)N(c4ccc5c(c4)OCCO5)C(=O)[C@H]23)c1OC	-0.135	7.1	0.307	0.2	-0.734	i	x	x
Nc1ccc2c(C(F)(F)F)cc(=O)oc2c1	0.198	11.9	-0.514	26.4*	-0.000439	i	171*	146
CC(=O)N1CCc2cc(S(=O)(=O)NCCC(=O)N3CCc4ccccc4C3)ccc21	-0.0673	14.0	1.17	0.245	0.315	i	x	x
COc1cc(-c2nc3cnccn3c2Nc2ccccc2)ccc1O	-1.74	17.2	-0.0666	5.46*	-1.92	i	-28	-26.4
CCn1nc(-c2ccccc2)c2nc3ccccc3nc21	-0.926	-4.6	0.101	24.4*	2.19	i	24.2	11.2
CCOC(=O)c1c(-c2ccccc2)nnn1-c1nc(OCC)nc(N2CCCCC2)n1	-1.94	19.3	1.81*	6.55*	-0.764	i	-29.2*	u
OC(COc1ccccc1Cl)CN1CCN(CC(O)COc2ccccc2Cl)CC1 (stereo not given)	-0.49	15.3	-0.0405	5.23*	-6.27*	i	-13.2	u
O=C(O)CC1OC(=O)c2cc3c(cc21)C(=O)OC3CC(=O)O (stereo not given)	x	x	x	x	x	i	x	x
SMILES	M1 antagonist	HEK293 NFkB inh	DAT uptake mod	M1 agonist	D1 mod	BAP1 block	M1 agonist conf	M4 ag counter
CCC(Sc1nnc(-c2ccc(C)c(Cl)c2)n1CC)C(=O)Nc1nccs1 (stereo not given)	-0.0986	5.3	1.75	5.25*	-1.57	i	-12.7	-55.5
COc1ccc(NC(=O)c2oc3ccc(S(=O)(=O)N4CCC5(CC4)OCCO5)cc3c2C)cc1	-2.17	16.4	1.02	13.2*	-3.27*	x	u	-27
O=C(O)CCCCCC[C@H]1C(=O)NC(=O)N1CC[C@@H](O)C1CCCCC1	x	x	x	x	x	i	x	x
CCc1nnc(NC(=O)CSc2nnc3scc(-c4ccc(C)cc4)n23)s1	1.05	8.9	0.298	1.24	0.237	i	x	x
CC(Oc1ccc(Cl)cc1Cl)C(=O)Nc1ccncc1 (stereo not given)	-1.05	8.1	-0.0374	7.33*	-2.86	i	-5.03	-18.7
C=CCNc1ncnc2c1[nH]c1ccc(C)cc12	-0.467	-15.8	0.891	4.24*	-0.628	x	17.9	-21.7
Cc1ccc2nc(Nc3ccc4[nH]c(=O)[nH]c4c3)c(-n3nc(C)cc3C)nc2c1	0.285	-8.4	0.138	20.5*	0.194	i	-23*	-53.2
COc1cc(C2CC(=O)NC3=C2C(=O)CC(C)(C)C3)ccc1O (stereo not given)	0.573	0.9	0.0659	0.389	0.093	i	x	x
COc1ccccc1CCNC(=O)c1cnn2c(C(F)F)cc(C)nc12	-0.534	20.2	-0.0482	2.48*	x	i	-9.86	-34.3
COC(=O)c1ccc2c(=O)sc(N3CCC(C(N)=O)CC3)nc2c1	0.361	4.6	-0.444	23.8*	0.563	i	132*	136*
COCCNC(=O)CCCCCn1c(=S)[nH]c2ccccc2c1=O	x	x	0.0294	x	x	x	x	x
COc1ccc(-c2nnc3n2N=C(c2ccccc2)CS3)cc1OC	0.585	5.7	x	-0.477	1.58	i	x	x
CN1CCc2c(sc3c2C(=O)NC(c2cccc(OCc4ccccc4)c2)N3)C1 (stereo not given)	x	x	x	x	x	i	x	x
CCOC(=O)Cn1c(=O)oc2cc(S(=O)(=O)Nc3ccc(F)cc3)ccc21	-1.09	15.3	-0.605	3.84*	0.37	i	37.1	2.56
C=CCN=C1SCC(=O)N1S(=O)(=O)c1ccc(C)cc1	-0.196	6.1	-1.06	3.54*	0.00164	i	-14.9	-44.7
CCn1c(CCn2ccnc2C)n[nH]c1=S	-7.26*	6.2	0.111	52.8*	0.0973	i	225*	u
CCCNS(=O)(=O)c1ccc(CCC(=O)N2CCN(CC)CC2)cc1	x	x	-0.411	x	x	x	x	x
COC(=O)C1=C(N)Oc2cc(C)n(CCc3ccccc3)c(=O)c2C1c1cccnc1 (stereo not given)	-0.372	16.5	1.18	-0.492	-1.53	i	x	x
COc1cccc2cc(-c3nc(-c4cccs4)cs3)c(=O)oc12	0.579	-8.2	-0.836	13.9*	-2.39*	i	u	u
CCN(CC)c1ccc2cc(-c3nc4ccccc4n3C)c(=O)oc2c1	0.0565	39.9*	-0.0866	65.2*	-0.0169	i	280*	400*
CCOC(=O)c1cc2c(=O)n3ccccc3nc2n(Cc2ccco2)c1=NC(=O)c1cccnc1	-1.03	18.1	0.591	6.21*	0.193	x	146*	7.67
CC1CCCC(C)N1S(=O)(=O)c1cccc([N+](=O)[O-])c1 (stereo not given)	x	x	x	x	x	i	x	x
